In assay [1] the target is Human immunodeficiency virus type 1 protease (Human immunodeficiency virus 1, UniProt Q72874). In words: Inhibitory activity against HIV-1 protease. Put shortly:
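HIV-1 protease Ki from cleavage of a fluorescent peptide substrate, products resolved by HPLC. Inhibitor was tested at four concentrations spanning 0.1–10 000 nM, the range chosen per inhibitor.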

Assay [2] has as its system Human immunodeficiency virus 1. Description: Inhibition of viral infection in HIV-1 (RF)-infected MT-2 cells with an oligonucleotide-based sandwich hybridization assay. It is filed as functional, MT2. Put shortly: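 Uninfected MT-2 cells were preincubated for 30 min with serial dilutions of compound, then infected with HIV-1 RF and cultured for 3 days at 37 °C, 5% CO2. Lysates were assayed for viral RNA by microtiter oligonucleotide sandwich hybridization.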

Where [3] appears, read: Human immunodeficiency virus 1, MT2.

Molecules are shown by their SMILES. pKi: −log10 of the molar value.

By pKi is commonly meant the negative decadic logarithm of the Ki, by convention in mol/L. Low readings indicate a large Ki, high ones a small Ki. By IC90 is commonly meant the concentration at which the effect reaches the 90% level. Low values mean an effect from little substance, high ones a need for much substance.

In assay [1], `O=C1N(Cc2ccc(CO)cc2)[C@H](Cc2ccccc2)[C@H](O)[C@@H](O)[C@@H](Cc2ccccc2)N1Cc1ccc(CO)cc1` showed a pKi of 5.78. The molecule also came in with an IC90 in assay [2] of 51000 nM.
Molecule `CC(C)CCN1C(=O)N(CCC(C)C)[C@H](Cc2ccccc2)[C@H](O)[C@@H](O)[C@H]1Cc1ccccc1` showed a pKi in assay [1] of 7.92. In assay [2] (setting [3]), this molecule displayed an IC90 of 3200 nM.
In assay [1], `O=C1N(CC2CCC2)[C@H](Cc2ccccc2)[C@H](O)[C@@H](O)[C@@H](Cc2ccccc2)N1CC1CCC1` had a pKi of 8.89. The 90% effect level in assay [2] (setting [3]) (IC90) was put at 1000 nM.
For `C#CCN1C(=O)N(CC#C)[C@H](Cc2ccccc2)[C@H](O)[C@@H](O)[C@H]1Cc1ccccc1` the same measures were 7.66 and 42000 nM.
In the case of `C=COCCN1C(=O)N(CCOC=C)[C@H](Cc2ccccc2)[C@H](O)[C@@H](O)[C@H]1Cc1ccccc1`, the negative-log Ki (pKi) in assay [1] is 7.22. In assay [2] (setting [3]), this molecule registered an IC90 above 107000 nM.
In the case of `O=C1N(Cc2cccc(C(F)(F)F)c2)[C@H](Cc2ccccc2)[C@H](O)[C@@H](O)[C@@H](Cc2ccccc2)N1Cc1cccc(C(F)(F)F)c1`, the 90% effect level in assay [2] (setting [3]) (IC90) was put at 7800 nM.
Take `O=C1N(Cc2ccncc2)[C@H](Cc2ccccc2)[C@H](O)[C@@H](O)[C@@H](Cc2ccccc2)N1Cc1ccncc1`: the pKi in assay [1] is 7.05. This molecule had an IC90 in assay [2] (setting [3]) of 98000 nM.
Regarding `O=C1N(Cc2ccncc2)[C@H](Cc2ccccc2)[C@H](O)[C@@H](O)[C@@H](Cc2ccccc2)N1Cc1ccc2ccccc2c1`, the pKi in assay [1] is 8.16. Also, in assay [2] (setting [3]), the 90% effect concentration (IC90) is 2700 nM.
`O=C1N(Cc2ccccn2)[C@H](Cc2ccccc2)[C@H](O)[C@@H](O)[C@@H](Cc2ccccc2)N1Cc1ccccn1` showed a negative logarithm of the Ki (pKi) in assay [1] of 6.84. In addition, it took 49000 nM to reach the 90% level in assay [2] (setting [3]) (IC90).
In assay [1], `O=C1N(Cc2cccnc2)[C@H](Cc2ccccc2)[C@H](O)[C@@H](O)[C@@H](Cc2ccccc2)N1Cc1cccnc1` gave a negative-log Ki (pKi) of 8.01. Moreover, the 90% effect concentration (IC90) in assay [2] (setting [3]) stood at 8800 nM.
In turn, `CC(C)CCCCN1C(=O)N(CCCCC(C)C)[C@H](Cc2ccccc2)[C@H](O)[C@@H](O)[C@H]1Cc1ccccc1` gave a pKi in assay [1] of 7.52. Further, the IC90 in assay [2] (setting [3]) was above 95000 nM.
`O=C1N(Cc2ccc(C(F)(F)F)cc2)[C@H](Cc2ccccc2)[C@H](O)[C@@H](O)[C@@H](Cc2ccccc2)N1Cc1ccc(C(F)(F)F)cc1`: the 90% effect concentration (IC90) in assay [2] (setting [3]) was determined as 7200 nM.
`O=C1N(CCN2CCOCC2)[C@H](Cc2ccccc2)[C@H](O)[C@@H](O)[C@@H](Cc2ccccc2)N1CCN1CCOCC1` showed an IC90 in assay [2] (setting [3]) above 91000 nM.
`CCCCCN1C(=O)N(CCCCC)[C@H](Cc2ccccc2)[C@H](O)[C@@H](O)[C@H]1Cc1ccccc1`: the pKi in assay [1] was 8.80. Also, the IC90 in assay [2] (setting [3]) stood at 1500 nM.
Consider `CCC(C)CCN1C(=O)N(CCC(C)CC)[C@H](Cc2ccccc2)[C@H](O)[C@@H](O)[C@H]1Cc1ccccc1` (stereo partly drawn), for which the negative logarithm of the Ki (pKi) in assay [1] is 7.44.
For the molecule `Cc1cccc(CN2C(=O)N(Cc3cccc(C)c3)[C@H](Cc3ccccc3)[C@H](O)[C@@H](O)[C@H]2Cc2ccccc2)c1`, the pKi in assay [1] is 8.15. The IC90 in assay [2] (setting [3]) is 2400 nM.
`O=C1N(Cc2cccc(I)c2)[C@H](Cc2ccccc2)[C@H](O)[C@@H](O)[C@@H](Cc2ccccc2)N1Cc1cccc(I)c1` showed a pKi in assay [1] of 9.38. In assay [2] (setting [3]), this molecule came in with a concentration for an effect of 90% (IC90) of 3000 nM.
For `O=C1N(Cc2ccc3ccccc3c2)[C@H](Cc2ccccc2)[C@H](O)[C@@H](O)[C@@H](Cc2ccccc2)N1CC1CC1` the same measures were 8.82 and 1300 nM.
The corresponding values for `O=C1N(Cc2ccccc2F)[C@H](Cc2ccccc2)[C@H](O)[C@@H](O)[C@@H](Cc2ccccc2)N1Cc1ccccc1F` are 7.47 and 5500 nM.
Take `O=C1N(Cc2ccc(Br)cc2)[C@H](Cc2ccccc2)[C@H](O)[C@@H](O)[C@@H](Cc2ccccc2)N1Cc1ccc(Br)cc1`: in assay [1], the pKi was 7.57. The same molecule showed a 90% effect concentration (IC90) in assay [2] (setting [3]) of 8100 nM.
Regarding `O=C1N(Cc2ccc(Cl)cc2)[C@H](Cc2ccccc2)[C@H](O)[C@@H](O)[C@@H](Cc2ccccc2)N1Cc1ccc(Cl)cc1`, in assay [1], the pKi was 8.28. Besides, in assay [2] (setting [3]), the concentration for an effect of 90% (IC90) came out at 4500 nM.

These data come from ChEMBL document CHEMBL1129626, “Cyclic HIV protease inhibitors: synthesis, conformational analysis, P2/P2' structure-activity relationship, and molecular recognition of cyclic ureas” (J Med Chem, 1996).
